Assay results as given in ChEMBL document CHEMBL3244095, “Synthesis and antitumor activity of 5-azacytosine arabinoside” (J Med Chem, 1979).

Legend:
[1] = system: Mus musculus; assay: Toxicity in CDF1 mouse assessed as change in body weight at 20 mg/kg, ip measured on day 5 relative to control; format: organism-based; set-up: dose 20 mg/kg, route intraperitoneal; settings: in vivo
How it was run: (§1)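 CDF1 mice were implanted ip with 10^5 L1210 leukemia cells on day 0. Drug in 0.9% saline was given ip once daily on days 1–9 (nine injections) in a dose-response design. Body weight was compared with untreated tumor-bearing controls. The work was done as duplicate experiments.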

[2] = system: L1210; assay: Antitumor activity in mouse L1210 cells allografted in CDF1 mouse assessed as increase in life span at 3.12 mg/kg, ip administered as qd for 9 days relative to control; format: functional; settings: 216 h, route intraperitoneal
How it was run: (§2)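 CDF1 mice inoculated ip with 10^5 L1210 leukemia cells on day 0; compounds in 0.9% saline given ip once daily days 1–9 (nine injections) across a dose-response range. Antitumor activity = mean increase in life span over untreated controls, expressed as % ILS; duplicate experiments, with drug-related deaths and weight loss monitored.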

[3] = system: Mus musculus; assay: Toxicity in CDF1 mouse assessed as change in body weight at 5 mg/kg, ip measured on day 5 relative to control; format: organism-based; set-up: dose 5 mg/kg, route intraperitoneal; settings: in vivo; how it was run: as §1
[4] = system: L1210; assay: Antitumor activity in mouse L1210 cells allografted in CDF1 mouse assessed as increase in life span at 10 mg/kg, ip administered as qd for 9 days relative to control; format: functional; settings: 216 h, route intraperitoneal; how it was run: as §2
[5] = system: L1210; assay: Antitumor activity in mouse L1210 cells allografted in CDF1 mouse assessed as increase in life span at 5 mg/kg, ip administered as qd for 9 days relative to control; format: functional; settings: 216 h, route intraperitoneal; how it was run: as §2
[6] = system: L1210; assay: Antitumor activity in mouse L1210 cells allografted in CDF1 mouse assessed as increase in life span at 6.25 mg/kg, ip administered as qd for 9 days relative to control; format: functional; settings: 216 h, route intraperitoneal; how it was run: as §2
[7] = system: Mus musculus; assay: Toxicity in CDF1 mouse assessed as change in body weight at 3.12 mg/kg, ip measured on day 5 relative to control; format: organism-based; set-up: dose 3.12 mg/kg, route intraperitoneal; settings: in vivo; how it was run: as §1
[8] = system: Mus musculus; assay: Toxicity in CDF1 mouse assessed as change in body weight at 40 mg/kg, ip measured on day 5 relative to control; format: organism-based; set-up: dose 40 mg/kg, route intraperitoneal; settings: in vivo; how it was run: as §1
[9] = system: L1210; assay: Antitumor activity in mouse L1210 cells allografted in CDF1 mouse assessed as increase in life span at 80 mg/kg, ip administered as qd for 9 days relative to control; format: functional; settings: 216 h, route intraperitoneal; how it was run: as §2
[10] = system: L1210; assay: Antitumor activity in mouse L1210 cells allografted in CDF1 mouse assessed as increase in life span at 40 mg/kg, ip administered as qd for 9 days relative to control; format: functional; settings: 216 h, route intraperitoneal; how it was run: as §2
[11] = system: L1210; assay: Antitumor activity in mouse L1210 cells allografted in CDF1 mouse assessed as increase in life span at 20 mg/kg, ip administered as qd for 9 days relative to control; format: functional; settings: 216 h, route intraperitoneal; how it was run: as §2
[12] = system: L1210; assay: Antitumor activity in mouse L1210 cells allografted in CDF1 mouse assessed as increase in life span at 12.5 mg/kg, ip administered as qd for 9 days relative to control; format: functional; settings: 216 h, route intraperitoneal; how it was run: as §2
[13] = system: Mus musculus; assay: Toxicity in CDF1 mouse assessed as change in body weight at 100 mg/kg, ip measured on day 5 relative to control; format: organism-based; set-up: dose 100 mg/kg, route intraperitoneal; settings: in vivo; how it was run: as §1
[14] = Half life of the compound; format: physicochemical
[15] = system: Mus musculus; assay: Toxicity in CDF1 mouse assessed as change in body weight at 50 mg/kg, ip measured on day 5 relative to control; format: organism-based; set-up: dose 50 mg/kg, route intraperitoneal; settings: in vivo; how it was run: as §1
[16] = system: Mus musculus; assay: Toxicity in CDF1 mouse assessed as change in body weight at 10 mg/kg, ip measured on day 5 relative to control; format: organism-based; set-up: dose 10 mg/kg, route intraperitoneal; settings: in vivo; how it was run: as §1
[17] = system: Mus musculus; assay: Toxicity in CDF1 mouse assessed as change in body weight at 6.25 mg/kg, ip measured on day 5 relative to control; format: organism-based; set-up: dose 6.25 mg/kg, route intraperitoneal; settings: in vivo; how it was run: as §1
[18] = system: Mus musculus; assay: Toxicity in CDF1 mouse assessed as change in body weight at 200 mg/kg, ip measured on day 5 relative to control; format: organism-based; set-up: dose 200 mg/kg, route intraperitoneal; settings: in vivo; how it was run: as §1
[19] = system: Mus musculus; assay: Toxicity in CDF1 mouse assessed as change in body weight at 12.5 mg/kg, ip measured on day 5 relative to control; format: organism-based; set-up: dose 12.5 mg/kg, route intraperitoneal; settings: in vivo; how it was run: as §1
[20] = system: L1210; assay: Antitumor activity in mouse L1210 cells allografted in CDF1 mouse assessed as increase in life span at 25 mg/kg, ip administered as qd for 9 days relative to control; format: functional; settings: 216 h, route intraperitoneal; how it was run: as §2
[21] = system: Mus musculus; assay: Toxicity in CDF1 mouse assessed as change in body weight at 25 mg/kg, ip measured on day 5 relative to control; format: organism-based; set-up: dose 25 mg/kg, route intraperitoneal; settings: in vivo; how it was run: as §1
[22] = system: Mus musculus; assay: Toxicity in CDF1 mouse assessed as change in body weight at 80 mg/kg, ip measured on day 5 relative to control; format: organism-based; set-up: dose 80 mg/kg, route intraperitoneal; settings: in vivo; how it was run: as §1
[23] = system: L1210; assay: Antitumor activity in mouse L1210 cells allografted in CDF1 mouse assessed as increase in life span at 1.56 mg/kg, ip administered as qd for 9 days relative to control; format: functional; settings: 216 h, route intraperitoneal; how it was run: as §2
[24] = system: L1210; assay: Antitumor activity in mouse L1210 cells allografted in CDF1 mouse assessed as increase in life span at 0.78 mg/kg, ip administered as qd for 9 days relative to control; format: functional; settings: 216 h, route intraperitoneal; how it was run: as §2
[25] = system: Mus musculus; assay: Toxicity in CDF1 mouse assessed as change in body weight at 0.78 mg/kg, ip measured on day 5 relative to control; format: organism-based; set-up: dose 0.78 mg/kg, route intraperitoneal; settings: in vivo; how it was run: as §1
[26] = system: Mus musculus; assay: Toxicity in CDF1 mouse assessed as change in body weight at 1.56 mg/kg, ip measured on day 5 relative to control; format: organism-based; set-up: dose 1.56 mg/kg, route intraperitoneal; settings: in vivo; how it was run: as §1
[27] = Drug degradation in water solution at 25 degC after 5.5 hrs by reverse phase liquid chromatography; format: physicochemical; settings: read-out: Drug degradation
How it was run: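 Parent held at 25 °C and sampled over time. Its disappearance was fitted to a first-order rate equation, and the fraction lost was taken at 5.5 h from that fit.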

[28] = system: L1210; assay: Antitumor activity in mouse L1210 cells allografted in CDF1 mouse assessed as increase in life span at 200 mg/kg, ip administered as qd for 9 days relative to control; format: functional; settings: 216 h, route intraperitoneal; how it was run: as §2
[29] = system: L1210; assay: Antitumor activity in mouse L1210 cells allografted in CDF1 mouse assessed as increase in life span at 100 mg/kg, ip administered as qd for 9 days relative to control; format: functional; settings: 216 h, route intraperitoneal; how it was run: as §2
[30] = Drug degradation in water solution at 25 degC after 4 hrs by reverse phase liquid chromatography; format: physicochemical; settings: read-out: Drug degradation
How it was run: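 Nucleoside in water solution held at 25 °C; the loss of parent compound over time was measured by LC analysis. Degradation was read at 4 h.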

[31] = system: L1210; assay: Antitumor activity in mouse L1210 cells allografted in CDF1 mouse assessed as increase in life span at 50 mg/kg, ip administered as qd for 9 days relative to control; format: functional; settings: 216 h, route intraperitoneal; how it was run: as §2

| Compound | ILS at 3.12 mg/kg [2] [%] | ILS at 6.25 mg/kg [6] [%] | Activity [7] [g] | ILS at 12.5 mg/kg [12] [%] | Activity [13] | Activity [15] [g] | Activity [17] [g] | Activity [18] | Activity [19] | ILS at 25 mg/kg [20] [%] | Activity [21] [g] | ILS at 1.56 mg/kg [23] [%] | ILS at 0.78 mg/kg [24] [%] | Activity [25] [g] | Activity [26] [g] | further results |
| --- | --- | --- | --- | --- | --- | --- | --- | --- | --- | --- | --- | --- | --- | --- | --- | --- |
| Nc1ccn([C@@H]2O[C@H](CO)[C@@H](O)[C@@H]2O)c(=O)n1 [CYTARABINE] | 28 | 34 | 0.3 | 91 | Non-toxic | -1.8 | 0.3 | Non-toxic | -0.4 g | 121 | 0 |  |  |  |  | Activity [1]: -0.3 g; Activity [3]: 0.4 g; ILS at 10 mg/kg [4]: 84%; ILS at 5 mg/kg [5]: 47%; Activity [8]: -1 g; ILS at 80 mg/kg [9]: 92%; ILS at 40 mg/kg [10]: 123%; ILS at 20 mg/kg [11]: 127%; half-life [14]: 34 h; Activity [16]: -0.2 g; Activity [22]: -1.8 g |
| Nc1ncn([C@@H]2O[C@H](CO)[C@@H](O)[C@H]2O)c(=O)n1 [AZACITIDINE] | 33 | 1 | -5.3 |  |  |  | -6.1 |  | Toxic |  |  | 66 | 26 | -2 | -1.3 | degraded at 5.5 h [27]: 15% |
| Nc1ncn([C@@H]2O[C@H](CO)[C@@H](O)[C@@H]2O)c(=O)n1 [FAZARABINE] | 28 | 41 | -3.3 | 58 | -4 g | -3.3 | -2.5 | -2.8 g | -3.7 g | 58 | -4 | 66 | 39 | -1.2 | -1.3 | ILS at 200 mg/kg [28]: 19%; ILS at 100 mg/kg [29]: 80%; degraded at 4 h [30]: 15%; ILS at 50 mg/kg [31]: 92% |
